Screening results (PubChem BioAssay)
Shown is part of a subset that was picked to be rich in hits.
UPR XBP1 act – adaptive UPR (XBP1) activation | AID 463104 | activation, % at 20 µM | CHO-XBP1 luciferase reporter, IRE1-XBP1 UPR activation, luminescence; percent of tunicamycin response, DMSO as zero | 0.33% of 330,000 active;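 active = versus positive control, 20 µM dose yields 30% or more activation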;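 also: 100% = tunicamycin at 10 µg/mL and 0% = DMSO only wells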
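Material: CHO-XBP1 cells stably carrying IRE1-XBP1-driven luciferase reporter / Amount: 1000 cells per well / Compound: 20 µM, 1% DMSO / Times: 6 h treatment, 37 °C / Detection: luciferase luminescence / Measure: % activation of reporter signal versus tunicamycin and DMSO controls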
CHOP inh – CHOP inhibition in unfolded protein response | CHO-K1 CHOP-promoter luciferase, tunicamycin-induced, 15-18 h | inhibition, % at 10 µM | 3.8% of 220,000 active | AID 2732;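 active = compounds that reduced the stress-induced luciferase reporter signal by more than about 70% of percent inhibition, limit read from the data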;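 also: 0% = tunicamycin plus vehicle and 100% = wells without tunicamycin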
TbMetRS inhib – Trypanosoma brucei MetRS inhibition; purified T. brucei MetRS, ATP depletion, Kinase-Glo luminescence; inhibition, % at 11.9 µM; 0.4% of 360,000 active;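 active = inhibition above a per-plate cutoff of the control wells' mean inhibition plus 3 SD, cut at about 5.5% in these data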;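 also: 0% = DMSO wells median and 100% = median of wells with control inhibitor compound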
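Test system: purified T. brucei MetRS enzyme. Also added: ATP, methionine and E. coli bulk tRNA substrates. Compound: 11.9 µM single point. Schedule: 15 min enzyme-compound preincubation, 2 h reaction, 10 min detection, 25 °C. Signal: luciferase luminescence of residual ATP, Kinase-Glo. Evaluation: percent inhibition versus plate control medians. Controls: DMSO wells, low control.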
V-ATPase pH – yeast V-ATPase proton transport regulation by pHLuorin; S. cerevisiae, pHLuorin cytosolic pH fluorescence; response, % at 10 µM; 0.37% of 350,000 active; AID 504577; in the data active = response mostly above about 7.3%, no sharp cut-off; inactive = mostly below about 5.4%; also: actives read high
CHOP UPR activ – apoptotic UPR (CHOP) activation | CHO-CHOP luciferase reporter, luminescence; percent of tunicamycin response over DMSO baseline | activation, % at 10 µM | 0.34% of 330,000 active | AID 449763;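 active = at 10 µM dose, activation of 40% or more, normalized to positive control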;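 also: 100% = tunicamycin at 10 µg/mL and 0% = DMSO alone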
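Test system: CHO-CHOP cells, stable luciferase reporter of PERK-eIF2a-CHOP signalling | Quantity: 500 CHO-CHOP cells per well | Buffer or medium: F12 plus 10% serum | Compound dosing: 10 µM single point, 0.5% DMSO | Schedule: 6 h compound treatment, 37 °C | Signal: Luciferase luminescence | Control set: Tunicamycin high control, DMSO low control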
TbMetRS confirm – confirmation of Trypanosoma brucei MetRS inhibitors | T. brucei MetRS enzyme, luminescence (ATP depletion) | 93% of 1,400 active | shares compounds with TbMetRS inhib | inhibition, % at 11.9 µM; in the data active = inhibition above about 7%
Jurkat tox – kills Jurkat cells in T. brucei MetRS counterscreen. AID 624413. Jurkat cells viability, ATP luminescence. shares compounds with TbMetRS inhib. inhibition, % at 8.3 µM. 12% of 1,400 active; in the data active = inhibition above about 15%;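 also: 0% = vehicle and 100% = reference inhibitor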
TbMetRS FP orth – T. brucei MetRS inhibition, orthogonal assay; shares compounds with TbMetRS inhib; purified T. brucei MetRS, fluorescence polarization; inhibition, % at 11.9 µM; 44% of 1,400 active; AID 651607; in the data active = inhibition above about 17%;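 also: 0% = vehicle wells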
* = called active by the depositor.

How did O=C(NCC(O)c1nc2ccccc2[nH]1)c1cc2ccccc2[nH]1 (stereo not drawn) do in these assays?
TbMetRS inhib: 51*; TbMetRS confirm: 68*; Jurkat tox: 0; TbMetRS FP orth: 40*

What do the screens show for `CCOC(=O)[C@]12CCC=C1N(Cc1ccccc1)C(=O)[C@H](CC(=O)NCC13CC4CC(CC(C4)C1)C3)C2`?
TbMetRS inhib: 0

How did COc1cccc(/C=N/Nc2ncnc(N)c2[N+](=O)[O-])c1OC do in these assays?
UPR XBP1 act: -5; CHOP inh: 30; TbMetRS inhib: -1; V-ATPase pH: 2; CHOP UPR activ: -8

Results for O=C(NCc1nc2ccccc2[nH]1)C1=C[C@H](c2ccccc2)C[C@H](OCc2ccc(CO)cc2)O1 ?
UPR XBP1 act: 1; CHOP inh: 21; TbMetRS inhib: 31*; V-ATPase pH: 2; CHOP UPR activ: 1; TbMetRS confirm: 75*; Jurkat tox: 1; TbMetRS FP orth: 38*

Results for CCn1c2ccccc2c(=O)c2ccccc21 ?
UPR XBP1 act: 1; CHOP inh: 28; TbMetRS inhib: 0; V-ATPase pH: -2; CHOP UPR activ: 0

What do the screens show for `Cc1ccccc1CN(c1ccc(C(=O)Nc2ccccc2C(=O)NCc2ccco2)cc1)S(C)(=O)=O`?
UPR XBP1 act: -1; CHOP inh: 11; TbMetRS inhib: -1; V-ATPase pH: -1; CHOP UPR activ: 0

What do the screens show for `O=C(COC(=O)CCNS(=O)(=O)c1ccc(Cl)cc1)Nc1ccccc1OC(F)F`?
UPR XBP1 act: 1; TbMetRS inhib: 0; V-ATPase pH: 3; CHOP UPR activ: 2

How did CCCn1c(=O)c(C(=O)N/N=C/c2ccc(F)cc2)c(O)c2ccccc21 do in these assays?
UPR XBP1 act: -4; CHOP inh: 44; TbMetRS inhib: 0; V-ATPase pH: 1; CHOP UPR activ: -1

Results for CCCCc1c(-c2ccccc2OC)ncn1CCc1cccc(Cl)c1 ?
TbMetRS inhib: 5.8*; TbMetRS confirm: 16*; Jurkat tox: 36*; TbMetRS FP orth: 5

How did OCCC1CN(Cc2cc3c(cc2Cl)OCO3)CCN1Cc1ccccc1 (stereo not drawn) do in these assays?
UPR XBP1 act: -2; CHOP inh: 12; TbMetRS inhib: 0; V-ATPase pH: 1; CHOP UPR activ: 1

Results for COc1ccc(CCN(C)Cc2c(O)ccc3ccccc23)cc1OC ?
UPR XBP1 act: 1; TbMetRS inhib: 0; V-ATPase pH: 1; CHOP UPR activ: 2

How did COCCNC(=O)CS(=O)Cc1nc(-c2ccccc2C)oc1C (stereo not drawn) do in these assays?
UPR XBP1 act: -1; CHOP inh: -12; TbMetRS inhib: 59*; V-ATPase pH: 5; CHOP UPR activ: -3; TbMetRS confirm: 3; Jurkat tox: -3; TbMetRS FP orth: 5

How did COc1ccc(/C=C/C(=O)Nc2nnc(C(C)C)s2)cc1OC do in these assays?
UPR XBP1 act: -3; CHOP inh: 59; TbMetRS inhib: 0; V-ATPase pH: 5; CHOP UPR activ: 4

How did Clc1ccc(OCCCn2ccnc2)c(Br)c1 do in these assays?
UPR XBP1 act: 4; CHOP inh: 3; TbMetRS inhib: 13*; V-ATPase pH: -2; CHOP UPR activ: 1; TbMetRS confirm: 22*; Jurkat tox: 5; TbMetRS FP orth: 13

Results for COc1ccc(COC(=O)CCNC(=O)c2ccc(Cl)cc2)cc1 ?
UPR XBP1 act: 0; TbMetRS inhib: 7.0*; V-ATPase pH: 1; CHOP UPR activ: 1; TbMetRS confirm: 28*; Jurkat tox: -4; TbMetRS FP orth: 14

How did CC[C@@H](C)[C@@H](CO)NC(=O)[C@H]1O[C@@H](n2cnc3c(N)ncnc32)[C@H](O)[C@@H]1O do in these assays?
TbMetRS inhib: 0

What do the screens show for `O=C(CCCSc1ccc(Cl)cc1)Nc1ccccc1O`?
UPR XBP1 act: 1; TbMetRS inhib: 18*; V-ATPase pH: 4; CHOP UPR activ: -2; TbMetRS confirm: 38*; Jurkat tox: 12; TbMetRS FP orth: 24*

What do the screens show for `CN(CC(=O)Nc1ccc(Cl)cc1)C(=O)CCC1CCCC1`?
UPR XBP1 act: 0; TbMetRS inhib: 6.7*; V-ATPase pH: -6; CHOP UPR activ: 2; TbMetRS confirm: 52*; Jurkat tox: 7; TbMetRS FP orth: 20*

How did C=CCn1c(-c2ccccc2)cc(SC)c(C#N)c1=O do in these assays?
UPR XBP1 act: -2; CHOP inh: 54; TbMetRS inhib: 1; V-ATPase pH: -2; CHOP UPR activ: 0

How did COc1cccc(C(=O)Nc2nnc(-c3ccc(Cl)cc3)o2)c1 do in these assays?
UPR XBP1 act: 0; CHOP inh: -19; TbMetRS inhib: -1; V-ATPase pH: 0; CHOP UPR activ: 2

How did CC(=O)Nc1cccc(-c2nc3ccccc3[nH]2)c1 do in these assays?
UPR XBP1 act: -1; CHOP inh: 7; TbMetRS inhib: 0; V-ATPase pH: -3; CHOP UPR activ: 2

How did O=C1N/C(=N\N=C\c2cccs2)SC1Cc1ccc(Cl)cc1 (stereo not drawn) do in these assays?
UPR XBP1 act: 2; CHOP inh: 64; TbMetRS inhib: 0; V-ATPase pH: -3; CHOP UPR activ: 1

How did O=C(NCc1nc2ccccc2[nH]1)C1=C[C@H](c2ccc3c(c2)OCO3)C[C@H](OCCCCO)O1 do in these assays?
UPR XBP1 act: -2; CHOP inh: 8; TbMetRS inhib: 69*; V-ATPase pH: -3; CHOP UPR activ: 1; TbMetRS confirm: 89*; Jurkat tox: -3; TbMetRS FP orth: 76*

What do the screens show for `Cc1ccc(N(CC(=O)NC(C)(C)C)C(=O)CNC(=O)c2cccs2)c(C)c1`?
UPR XBP1 act: -3; CHOP inh: -2; TbMetRS inhib: -1; V-ATPase pH: 2; CHOP UPR activ: -1

Results for O=C(O)CCCCCn1c(O)c(C=C2N=c3ccccc3=N2)sc1=S ?
UPR XBP1 act: 0; CHOP inh: 8; TbMetRS inhib: 8.8*; V-ATPase pH: 3; CHOP UPR activ: -2; TbMetRS confirm: 25*; Jurkat tox: -4; TbMetRS FP orth: 12
